Screening results as filed in PubChem.
In the library only some 2.4% were active in any assay of this set; here they are far more common.
GASC-1 inh: inhibitors of human GASC-1 (JMJD2C) demethylase. hit rate 0.069% among 330,000. Q9H3R0. inhibition, % at 2.35 µM. GST-JMJD2C(1-420) H3K9me3 demethylation, DELFIA europium;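 active = more than half of a compound's replicate wells show inhibition beyond 50%, single wells judged on their own value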;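 also: signal counts dimethyl H3K9 product captured on neutravidin plate; 0% = median of DMSO wells and 100% = 0.3 times that DMSO median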
SIAE inh: human SIAE inhibition, primary screen. Q9HAT2. SIAE FP-Rh probe binding, fluorescence polarization. inhibition, % at 9.66 µM. hit rate 0.69% among 370,000;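 active = inhibition above a cutoff: mean of compounds within the control limits plus 3 SD of those, cut at about 17% in these data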;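 also: 0% = plate median of compound wells and 100% = probe without SIAE protein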
PRMT1 FP inh: inhibitors of human PRMT1; Q99873; recombinant PRMT1, activity-based probe fluorescence polarization; inhibition, % at 2.79 µM; hit rate 1.3% among 370,000; AID 652257;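 active = inhibition above about 21% made by adding two undisclosed values, limit read from the data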
ABHD4 inh: inhibits mouse alpha/beta hydrolase domain 4 | AID 720543 | Q8VD66 | inhibition, % at 8.92 µM | hit rate 0.54% among 370,000 | purified mABHD4, FP-Rh probe fluorescence polarization;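 active = inhibition exceeding the mean over every tested compound plus 3 SD, cut at about 30% in these data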;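 also: 0% = plate median of compound wells and 100% = S159A mutant with DMSO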
Target sequence (Q8VD66 whole entry, looked up, the tested form may be a part): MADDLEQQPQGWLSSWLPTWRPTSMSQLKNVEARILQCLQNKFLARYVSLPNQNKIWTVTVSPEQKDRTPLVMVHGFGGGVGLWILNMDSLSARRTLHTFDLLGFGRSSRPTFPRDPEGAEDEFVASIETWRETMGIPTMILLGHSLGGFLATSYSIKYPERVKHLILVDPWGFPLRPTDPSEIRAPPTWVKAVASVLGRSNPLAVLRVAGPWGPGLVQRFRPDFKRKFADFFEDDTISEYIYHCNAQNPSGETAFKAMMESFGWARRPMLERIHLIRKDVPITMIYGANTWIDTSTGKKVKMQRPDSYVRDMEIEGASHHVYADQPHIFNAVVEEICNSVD
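System: mouse ABHD4 enzyme, wild type / Medium: HEPES pH 7.0, NaCl, Pluronic buffer / Reagent: FP-Rh activity-based fluorescent probe / Control set: S159A mutant high control, sample median low control / Detection: fluorescence polarization with parallel and perpendicular emission, 525/598 nm / Schedule: 45 min + 60 min at 25 °C / Compound dosing: 8.92 µM, single dose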
HTRA1 inhibitor: blocks human HTRA1 serine peptidase | Q92743 | recombinant HTRA1, FP-rhodamine activity-based probe, fluorescence polarization | AID 504803 | inhibition, % at 5.96 µM | hit rate 0.5% among 340,000; in the data active = inhibition above about 36%;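 also: 0% = enzyme with DMSO and 100% = wells lacking enzyme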
SIAE inh conf: confirmation of human SIAE inhibitors. shares compounds with SIAE inh. SIAE FP-Rh activity-based probe, fluorescence polarization. inhibition, % at 9.66 µM. hit rate 13% among 2,300;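 active = mean inhibition of the replicates above the hit cutoff set in the primary screen, cut at about 17% in these data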;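 also: 0% = SIAE with DMSO and probe and 100% = probe without SIAE; inhibitors lower polarization as more probe stays unbound to SIAE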
* hit, by the source's call; x = no result shown.

SMILES	GASC-1 inh	SIAE inh	PRMT1 FP inh	ABHD4 inh	HTRA1 inhibitor	SIAE inh conf
COC(=O)CSc1nc(-c2ccc(F)cc2)cc(C(F)(F)F)n1	-1	28*	-2	1	-4	1
O=[N+]([O-])c1ccc2nc(COCc3nc4ccccc4[nH]3)[nH]c2c1	x	-6	-4	-7	x	x
COc1ccc(CCCNC(=O)C2Cc3c(-c4ccccc4)ccnc3O2)cc1 (stereo unspecified)	x	-7	-3	2	x	x
O=c1[nH][nH]c2c1[C@H](c1ccc(F)cc1)O[C@H](CCC(F)(F)F)C2	x	8	0	0	x	x
CC(=O)N1c2ccc(S(=O)(=O)NCc3ccccc3Cl)cc2CC1C (stereo unspecified)	-2	18*	-1	7	3	3
CCC1NC(=O)c2cc3ccccc3cc2-n2c1nc1cc(C)cc(C)c1c2=O (stereo unspecified)	x	17*	-1	-4	-24	-1
CCN(CC)C(=O)CSc1nc2ccccc2c(=O)n1-c1cccc(OC)c1	3	2	3	-12	-4	x
C[C@H](CO)N1C[C@H](C)[C@H](CN(C)S(=O)(=O)c2cccs2)Oc2ccc(NC(=O)Nc3ccc4c(c3)OCO4)cc2CC1=O	x	21*	-2	4	-5	3
COP(=O)(CC(=O)OC(C)(C)C)C(CC(C)C)NC(=O)OCc1ccccc1 (stereo unspecified)	x	-8	1	9	x	x
COc1cc(C(=O)NCCC2=CCCCC2)ccc1OC1CCN(C(C)=O)CC1	3	19*	-5	3	-1	0
Cc1ccc(NC(=O)COC(=O)CCc2ccccc2)c(Cl)c1	15	22*	-1	5	-6	2
COc1ccc(NC(=O)CSc2nnc(Cn3cnc4ccccc43)o2)cc1	19	18*	-1	-2	8	0
Cc1ccc(-n2nc(C)c3c2OC(N)=C(C#N)C3c2ccncc2)cc1 (stereo unspecified)	10	19*	2	22	9	5
Cc1ccc(NC(=S)N/N=C/c2c(C)[nH]c3ccccc23)cc1	1	38*	1	18	32	38*
COC(=O)[C@]12C[C@H](CC(=O)N3CCOCC3)C(=O)N(Cc3ccco3)C1=C[C@H](COCc1ccccc1)O[C@@H]2C	x	-2	0	3	x	x
COC(=O)[C@]12C[C@H](CC(=O)N3CCOCC3)C(=O)N(Cc3ccc(Cl)cc3Cl)C1=C[C@H](C1CCCC1)O[C@@H]2C	x	2	-6	-8	x	x
COc1ccc(C2=NN(c3ccccc3)C(=O)/C2=C\c2ccc(O)c(OC)c2)cc1	3	19*	2	4	8	5
CCSc1nnc([C@H](Cc2ccccc2)NC(=O)OC(C)(C)C)o1	0	-3	2	3	0	x
CC1=C2NC(N)=[N+](Cc3ccccc3)CC2n2c(=O)n(-c3ccccc3)c(=O)n2C1 (stereo unspecified)	x	-9	6	7	x	x
Cn1cnnc1SCC(=O)c1cc2ccccc2oc1=O	2	18*	8	16	26	6
COc1cc(CNc2ncnc3c2ncn3[C@H]2CN(Cc3ccc(Cl)cc3)C[C@@H](CO)O2)cc(OC)c1OC	x	19*	2	-3	x	-4
Cc1ccc(-n2c(N)c(C#N)c(-c3ccccc3)c(C#N)c2=O)cc1	-6	-3	4	-17	3	x
CCOc1cc(/C=N/NC(=O)c2cccc([N+](=O)[O-])c2)ccc1OS(=O)(=O)c1ccccc1	20	22*	2	15	-6	-8
Cc1ccccc1Cn1cc(CN2[C@@H](Cc3ccccc3)COc3cc(Br)ccc3S2(=O)=O)nn1	x	-1	-1	-29	x	x
N#C/C(=C\Nc1ccccc1O)c1nc2ccccc2o1	-1	18*	-2	18	-13	-10
SMILES	GASC-1 inh	SIAE inh	PRMT1 FP inh	ABHD4 inh	HTRA1 inhibitor	SIAE inh conf
CN(c1cccnc1)c1ccc(NC(=O)Cc2cn(Cc3ccccc3)c3ccccc23)cc1Br	x	21*	3	18	x	24*
CC(OC(=O)/C=C/c1cccc(Cl)c1)C(=O)NC1CCCCC1C (stereo unspecified)	-8	17*	-2	3	4	-1
COc1cc(S(=O)(=O)NCc2ccccc2)ccc1F	4	19*	-2	0	-2	-3
CC(C)Oc1ccc(C(=O)Nc2nc3ccccc3[nH]2)cc1	0	3	1	3	-2	x
CCCN(CCC)CCCNC(=O)C(NS(=O)(=O)c1ccc2c(c1)CCC(=O)N2)c1ccccc1 (stereo unspecified)	-20	-6	2	1	5	x
CC(=O)Nc1ccc(O)cc1[N+](=O)[O-]	-3	20*	-1	-4	-1	-3
COc1ccc(S(=O)(=O)N2CCCC2)cc1C(=O)O	-15	18*	0	0	8	0
O=C(Nc1ccc(O)cc1C(=O)O)c1ccc2c(c1)C(=O)N(Cc1ccco1)C2=O	-5	-42	6	14	4	x
COc1cc(/C=C(/C#N)c2ccc(C)cc2)ccc1Oc1ccc([N+](=O)[O-])cn1	-3	35*	-2	-12	3	-2
CNc1nnc(CSc2nc3ccccc3s2)s1	8	-4	1	-1	1	x
CCCCC(=O)NC(c1cccc([N+](=O)[O-])c1)c1ccc2cccnc2c1O (stereo unspecified)	x	6	-4	-8	27	x
C=CCN(C(=O)[C@@H](C)[C@@H](O)c1ccc2ccccc2c1)c1ccccc1	x	-3	3	-4	x	x
COc1cc(/C=N/NC(=O)c2ccc(N)cc2)ccc1OC(=O)c1cccc(C)c1	-4	22*	-4	5	-29	-2
Cc1ccc(S(=O)(=O)Nc2cccc(C(=O)N3CCN(c4ccccc4O)CC3)c2)cc1F	7	21*	-2	4	-15	-4
COc1ccc(NC(=O)CSc2nnc3ccc(-c4cccnc4)nn23)cc1OC	-4	21*	-1	-3	0	4
COc1cc(NC(=O)[C@@H](Cc2ccccc2)NC(=O)[C@H]2O[C@@H](n3ccc(=O)[nH]c3=O)[C@H](O)[C@@H]2O)cc(OC)c1OC	x	-6	3	-1	x	x
COC(=O)C1CN(Cc2cn(Cc3ccccc3)nn2)CCS(=O)(=O)N1Cc1ccc(Cl)cc1 (stereo unspecified)	x	-1	-2	-1	x	x
COc1ccccc1NC(=S)NCc1ccc(Cl)cc1	36	18*	0	7	-2	-1
O=c1nc2sc3ccccc3n2c(=O)n1-c1cccc(Cl)c1	-2	x	x	x	-6	x
COc1ccc(CCNC(=O)c2ccc(CN3CCC(Cc4ccccc4)CC3)cc2)cc1	-3	-9	0	-5	4	x
COC(=O)c1ccc(C)c(NC(=O)C(CCSC)NC(=O)c2cc(OC)c(OC)c(OC)c2)c1 (stereo unspecified)	1	17*	-1	-1	0	-4
